The values that follow come from ChEMBL document CHEMBL1145382, “Novel ergopeptides as dual ligands for adenosine and dopamine receptors” (J Med Chem, 2007).

Activity calls are given as the source filed them. No cut-off for these calls is given here.

The target in assay [1] is T1, Adenosine receptor A1 (Homo sapiens) (UniProt P30542).
T1 sequence (whole entry): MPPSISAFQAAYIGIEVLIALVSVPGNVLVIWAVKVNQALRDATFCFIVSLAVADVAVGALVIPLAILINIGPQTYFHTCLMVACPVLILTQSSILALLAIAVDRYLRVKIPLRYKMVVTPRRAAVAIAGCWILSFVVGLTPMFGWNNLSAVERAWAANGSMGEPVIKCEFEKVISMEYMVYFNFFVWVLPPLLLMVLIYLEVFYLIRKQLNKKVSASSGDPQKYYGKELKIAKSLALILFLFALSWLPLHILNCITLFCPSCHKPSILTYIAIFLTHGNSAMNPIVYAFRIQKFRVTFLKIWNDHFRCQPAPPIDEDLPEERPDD
Nature of the assay: Agonist activity at adenosine A1 receptor transfected in mouse L(tk-) cells assessed as decrease in forskolin-induced cAMP levels. It is filed as functional, cell-based. The procedure, abridged:
(§1)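 Mouse Ltk- fibroblasts cotransfected with human A1R and D1R, preincubated 5-10 min at 22 °C with 50 µM SCH to block D1R. Then 50 µM zardaverine, 10 µM forskolin, and 50 µM ergopeptide, with or without 20 nM R-PIA or 50 µM DPCPX. 35 min total. cAMP by enzyme immunoassay. Three to six determinations.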
On the technique in general: cAMP levels reflect the balance of adenylyl cyclase and phosphodiesterase activity.

Assay [2] deals with D(1A) dopamine receptor (Homo sapiens) (UniProt P21728). In words: Antagonist activity at dopamine D1 receptor transfected in mouse L(tk-) cells assessed as inhibition of SKF-induced stimulation of forskolin-induced cAMP levels. It is filed as functional, cell-based. The procedure, abridged: (§2)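 Mouse Ltk- fibroblasts cotransfected with human A1R and D1R, serum-starved 12-16 h. In HBSS with 50 µM zardaverine, then 50 µM ergopeptide, with or without 20 nM SKF or 50 µM SCH. 35 min total incubation. cAMP by competitive enzyme immunoassay. Three to six determinations, t test.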
Chain of D(1A) dopamine receptor (Homo sapiens) (P21728 whole entry): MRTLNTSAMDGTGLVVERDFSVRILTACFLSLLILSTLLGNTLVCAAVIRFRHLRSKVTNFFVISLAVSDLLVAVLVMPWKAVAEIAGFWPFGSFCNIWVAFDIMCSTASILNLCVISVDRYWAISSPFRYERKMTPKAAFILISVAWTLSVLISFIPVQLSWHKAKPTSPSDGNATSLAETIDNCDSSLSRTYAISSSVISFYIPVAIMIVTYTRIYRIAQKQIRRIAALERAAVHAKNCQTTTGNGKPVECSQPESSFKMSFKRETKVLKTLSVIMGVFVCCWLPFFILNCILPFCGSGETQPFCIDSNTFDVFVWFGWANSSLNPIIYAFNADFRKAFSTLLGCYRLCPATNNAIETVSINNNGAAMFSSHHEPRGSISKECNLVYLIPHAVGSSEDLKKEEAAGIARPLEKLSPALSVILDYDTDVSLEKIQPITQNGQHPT

For assay [3] the target is unchanged. In words: Displacement of [3H]SCH 23390 from dopamine D1 receptor in lamb striatum membrane at 50 uM after 1 hr. The class given is cell membranes. The settings on record: Ovis aries, target entry is the homologue from another species. The procedure, abridged:
(§3)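 Single-concentration screen at 50 µM ergopeptide on lamb striatal membranes (0.5 mg protein/mL), 22 °C, 50 mM Tris-HCl pH 7.4. Radioligands: [3H]SCH 23390 1.2 nM (D1), [3H]YM 09151-2 0.9 nM (D2), [3H]R-PIA 2.2 nM (A1, with MgCl2 and ADA), [3H]CGS 21680 20.1 nM (A2A, with MgCl2 and ADA). Specific binding displaced, after filtration and scintillation counting.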
A general note: Displacement assays read how much labelled ligand stays bound in the presence of the test substance.

Assay [4] has the same target. In words: Agonist activity at dopamine D1 receptor transfected in mouse L(tk-) cells assessed as stimulation of cAMP levels. It is filed as functional, cell-based. The procedure, abridged:
as §2

The target in assay [5] is T1, Adenosine receptor A1 (Homo sapiens). Nature of the assay: Antagonist activity at adenosine A1 receptor transfected in mouse L(tk-) cells assessed as inhibition of R-PIA-induced decrease in forskolin-induced cAMP levels. It is filed as functional, cell-based. The procedure, abridged: as §1
For assay [6], the target named is T2, Adenosine receptor A2a (Homo sapiens, UniProt P29274). In words: Antagonist activity at adenosine A2A receptor in SH-SY5Y cells assessed as CGS-induced intracellular cAMP production at 50 uM. It is filed as functional, cell-based. The procedure, abridged:
(§4)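 SH-SY5Y neuroblastoma cells, endogenous A2AR, stably carrying human D2LR. Serum-starved 12-16 h, in HBSS with 50 µM zardaverine for 10 min, then 50 µM ergopeptide, alone or with the A2AR agonist CGS. 35 min total incubation. cAMP by competitive enzyme immunoassay. Three to six determinations, Student's t test.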

Assay [7] has as its target T1, Adenosine receptor A1 (Homo sapiens). Nature of the assay: Displacement of [3H]R-PIA from adenosine A1 receptor in lamb striatum membrane at 50 uM after 1 hr. The class given is cell membranes. The settings on record: Ovis aries, target entry is the homologue from another species. The procedure, abridged:
as §3

For assay [8], the target named is T2, Adenosine receptor A2a. In words: Displacement of [3H]CGS 21680 from adenosine A2A receptor in lamb striatum membrane after 2 hrs. The class given is cell membranes, Ovis aries. The settings on record: target entry is the homologue from another species. The procedure, abridged:
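Lamb striatal membranes (0.5 mg protein/mL), 22 °C, 50 mM Tris-HCl pH 7.4, with increasing ergopeptide concentrations. Conditions per receptor: D1 1.2 nM [3H]SCH 23390, 1 mM dopamine nonspecific. D2 0.9 nM [3H]YM 09151-2, 100 µM raclopride nonspecific. A1 2.2 nM [3H]R-PIA, 10 mM MgCl2, 0.2 U/mL ADA, 50 µM R-PIA nonspecific. A2A 20.1 nM [3H]CGS 21680, 10 mM MgCl2, 2 U/mL ADA, 1 mM CGS 21680 nonspecific. Filtration, scintillation counting. KD by nonlinear one- or two-site fit. Three to six determinations.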

For assay [9], the target named is T2, Adenosine receptor A2a. In words: Agonist activity at adenosine A2A receptor in SH-SY5Y cells assessed as CGS-induced intracellular cAMP production at 50 uM. It is filed as functional, cell-based. The procedure, abridged: as §4
Assay [10] has as its target D(2) dopamine receptor (Homo sapiens) (UniProt P14416). In words: Antagonist activity at dopamine D2 receptor in SH-SY5Y cells assessed as effect on forskolin-activated intracellular cAMP production at 50 uM. The class given is functional, cell-based. The procedure, abridged: (§5)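 SH-SY5Y cells expressing human D2LR, preincubated 5-10 min at 22 °C with 5 µM ZM to block A2AR. Then 50 µM zardaverine, 10 µM forskolin, and 50 µM ergopeptide, with or without 150 nM quinpirole or 50 µM raclopride. 35 min total. cAMP by enzyme immunoassay. Three to six determinations, t test.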

The target is the same in assay [11]. Nature of the assay: Displacement of [3H]YM 09151-2 from dopamine D2 receptor in lamb striatum membrane at 50 uM after 2 hrs. It is filed as cell membranes. The settings on record: Ovis aries, target entry is the homologue from another species. Summed up:
as §3

The target in assay [12] is T2, Adenosine receptor A2a. Nature of the assay: Displacement of [3H]CGS 21680 from adenosine A2A receptor in lamb striatum membrane at 50 uM after 2 hrs. It is filed as cell membranes. The settings on record: Ovis aries, target entry is the homologue from another species. The procedure, abridged:
as §3

Assay [13] addresses D(2) dopamine receptor (Homo sapiens) (UniProt P14416). In words: Agonist activity at dopamine D2 receptor in SH-SY5Y cells assessed as inhibition of forskolin-activated intracellular cAMP production at 50 uM. It is filed as functional, cell-based. The procedure, abridged: as §5

T2 sequence (P29274 whole entry): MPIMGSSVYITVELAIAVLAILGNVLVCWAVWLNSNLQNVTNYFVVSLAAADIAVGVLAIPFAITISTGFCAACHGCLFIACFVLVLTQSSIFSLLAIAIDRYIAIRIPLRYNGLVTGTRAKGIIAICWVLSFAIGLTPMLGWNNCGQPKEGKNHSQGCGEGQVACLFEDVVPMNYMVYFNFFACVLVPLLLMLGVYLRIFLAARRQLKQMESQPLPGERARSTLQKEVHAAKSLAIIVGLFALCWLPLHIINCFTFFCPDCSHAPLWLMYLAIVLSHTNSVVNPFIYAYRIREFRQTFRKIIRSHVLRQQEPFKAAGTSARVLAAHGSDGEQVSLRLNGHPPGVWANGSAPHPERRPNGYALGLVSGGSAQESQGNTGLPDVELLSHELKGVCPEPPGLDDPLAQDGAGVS
Chain of D(2) dopamine receptor (Homo sapiens) (P14416 whole entry): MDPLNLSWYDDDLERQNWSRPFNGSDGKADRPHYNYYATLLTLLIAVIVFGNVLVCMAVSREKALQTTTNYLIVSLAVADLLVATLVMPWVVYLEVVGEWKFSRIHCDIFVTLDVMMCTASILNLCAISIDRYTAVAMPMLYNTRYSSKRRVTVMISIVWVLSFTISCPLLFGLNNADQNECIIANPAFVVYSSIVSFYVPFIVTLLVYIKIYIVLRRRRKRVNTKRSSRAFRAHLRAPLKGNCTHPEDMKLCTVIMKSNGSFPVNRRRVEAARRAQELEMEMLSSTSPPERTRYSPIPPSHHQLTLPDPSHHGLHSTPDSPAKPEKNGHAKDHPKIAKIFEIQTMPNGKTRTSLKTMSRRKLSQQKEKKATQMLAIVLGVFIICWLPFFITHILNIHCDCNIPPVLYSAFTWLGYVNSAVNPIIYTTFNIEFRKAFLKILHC

In the case of `CC(C)[C@H](NC(=O)[C@@H]1C=C2c3cccc4[nH]cc(c34)C[C@H]2N(C)C1)C(=O)N[C@@H](CCC1CCCCC1)C(=O)N1CCCC(C(N)=O)C1` (some centres undefined), the outcome (in assay [1]; in assay [2]; at Adenosine receptor A2a [9]) was inactive. The Activity (in [3]; in assay [7]; in assay [11]; on Adenosine receptor A2a [12]) was < 40% in each case. Further, the outcome (in assay [4]; in assay [5]; on Adenosine receptor A2a [6]; in assay [10]) was Active. Also, the Kd (in general, the equilibrium constant for the complex coming apart) on Adenosine receptor A2a [8] worked out at 50 µM.
Turning to `CN1C[C@H](C(=O)N[C@@H](CCC2CCCCC2)C(=O)N[C@@H](Cc2ccc(F)cc2)C(=O)N2CCC[C@H]2C(N)=O)C=C2c3cccc4[nH]cc(c34)C[C@H]21`, the result (in assay [1]; in [2]; on Adenosine receptor A2a [9]) was inactive. The Activity (in assay [3]; in assay [7]; in [11]; on Adenosine receptor A2a [12]) was < 40% each time. Further, the outcome in assay [4], in assay [5] and in assay [13] was Active. Also, at Adenosine receptor A2a [8], binding was characterised by a dissociation constant (Kd) of 33 µM.
`CC(C)[C@H](NC(=O)[C@@H]1C=C2c3cccc4[nH]cc(c34)C[C@H]2N(C)C1)C(=O)N[C@@H](CCC1CCCCC1)C(=O)N1c2ccccc2C[C@H]1C(N)=O`: the outcome (in assay [1]; in assay [2]; at Adenosine receptor A2a [9]) was inactive. Besides, the Activity (in [3]; in [7]; in assay [11]; at Adenosine receptor A2a [12]) was < 40% in each case. In addition, the outcome in assay [4], in assay [5] and in assay [10] was Active. In addition, binding on Adenosine receptor A2a [8] was put at a Kd of 25 µM.
